This note sets out measurements from ChEMBL document CHEMBL1138602, “Discovery of sodium 6-[(5-chloro-2-{[(4-chloro-2-fluorophenyl)methyl]oxy}phenyl)methyl]-2-pyridinecarboxylate (GSK269984A) an EP(1) receptor antagonist for the treatment of inflammatory pain” (Bioorg Med Chem Lett, 2009).

What is called efflux ratio is a quotient of directional permeabilities that is used to spot active efflux. In general, IC50 refers to the point on the concentration scale where inhibition reaches its midpoint. One may read the Kp as the ratio of the level in a tissue or fluid to that in plasma or blood. As usually defined, the logD is the decadic logarithm of the distribution of all forms, ionised or not, between an organic phase and buffer at a given pH. The term solubility denotes the concentration that dissolves in the medium under given conditions. By pKi is commonly meant the negative decadic logarithm of the Ki, by convention in mol/L. Usually Ki stands for the equilibrium dissociation constant of an inhibitor or competing ligand from its target. In general, ED50 refers to the dose that gives a 50% effect, or the effect in half of the subjects. By bioavailability is commonly meant the share of a dose that reaches the circulation, judged against a reference dose that is usually intravenous.

One series deals with MDR1. Kind of series: Permeability in dog MDCK2 cells over expressing MDR1 assessed as efflux ratio after 1 hr. The settings on record: MDCK-MDR1.
A further series has as its target T1, Cytochrome P450 1A2 (Homo sapiens, UniProt P05177).
T1 sequence (P05177 whole entry): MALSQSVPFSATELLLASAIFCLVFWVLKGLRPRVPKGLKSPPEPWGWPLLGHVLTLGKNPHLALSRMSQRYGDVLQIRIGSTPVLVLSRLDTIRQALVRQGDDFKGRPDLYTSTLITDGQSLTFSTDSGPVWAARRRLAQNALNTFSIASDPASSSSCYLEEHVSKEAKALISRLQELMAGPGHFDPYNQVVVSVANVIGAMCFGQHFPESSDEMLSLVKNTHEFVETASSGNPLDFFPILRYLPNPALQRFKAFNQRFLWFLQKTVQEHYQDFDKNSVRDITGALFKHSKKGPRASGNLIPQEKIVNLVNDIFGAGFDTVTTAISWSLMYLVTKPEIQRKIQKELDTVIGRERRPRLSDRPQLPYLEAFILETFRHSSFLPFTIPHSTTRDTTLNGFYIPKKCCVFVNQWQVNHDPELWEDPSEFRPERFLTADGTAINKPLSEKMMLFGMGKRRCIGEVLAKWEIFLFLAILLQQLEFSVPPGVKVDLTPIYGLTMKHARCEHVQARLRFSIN
Kind of series: Inhibition of human CYP1A2. The series is classed as ADME. In outline: (§1)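 Inhibition of metabolism of fluorometric substrates (Cypex protocol); IC50 values are the mean of three experiments ± standard deviation.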

A further series deals with Cytochrome P450 2C9 (Homo sapiens, UniProt P11712). Kind of series: Inhibition of human CYP2C9. The series is classed as ADME. In outline:
as §1

The nature of series [1]: Ratio of drug level in brain to blood in complete Freund's adjuvant induced rat inflammatory pain model at 10 mg/kg, po bid for 5 days measured after 1 hr on day 5.
The nature of series [2]: Intrinsic clearance in cynomolgus monkey hepatocytes measured per gram of liver at 0.15 to 0.2 X 10^6 cells/ml cell density. The series is classed as ADME, cell-based, Macaca fascicularis, Hepatocyte. In outline: (§2)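 Intrinsic clearance in hepatocytes expressed as mL/min/g liver. Cell densities were 0.15–0.2 × 10^6 cells/mL or 0.54–0.7 × 10^6 cells/mL.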
A short description of series [3]: Lipophilicity, log D at pH 7.4. It counts as physicochemical. To be noted: buffer.
In another series the test system is Hepatocyte. Kind of series: Intrinsic clearance in human hepatocytes measured per gram of liver at 0.54 to 0.7 X 10^6 cells/ml cell density. The series is classed as ADME, cell-based. In outline: as §2
Series [4] can be described thus: Permeability from apical to basolateral side of dog MDCK2 cells over expressing MDR1 after 1 hr. The series is classed as ADME, cell-based, Canis lupus familiaris, MDCK-II. The settings on record: MDCK-MDR1, read-out: permeability. In outline:
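MDCKII-MDR1 Pgp permeability assay; apical-to-basolateral Pexact permeability in nm/s, with efflux ratio also determined.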

Series [5] in a line: Solubility in water after 0.5 hrs. The series is classed as physicochemical. In outline:
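Solubility determined in water, FaSSIF and FeSSIF, all read at the 0.5 h time point.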

For series [6], the target named is Prostaglandin E2 receptor EP2 subtype (Homo sapiens, UniProt P43116). Kind of series: Inhibition of EP2 receptor.
The target in series [7] is T2, Prostaglandin E2 receptor EP3 subtype (Homo sapiens, UniProt P43115).
T2 sequence (P43115 whole entry): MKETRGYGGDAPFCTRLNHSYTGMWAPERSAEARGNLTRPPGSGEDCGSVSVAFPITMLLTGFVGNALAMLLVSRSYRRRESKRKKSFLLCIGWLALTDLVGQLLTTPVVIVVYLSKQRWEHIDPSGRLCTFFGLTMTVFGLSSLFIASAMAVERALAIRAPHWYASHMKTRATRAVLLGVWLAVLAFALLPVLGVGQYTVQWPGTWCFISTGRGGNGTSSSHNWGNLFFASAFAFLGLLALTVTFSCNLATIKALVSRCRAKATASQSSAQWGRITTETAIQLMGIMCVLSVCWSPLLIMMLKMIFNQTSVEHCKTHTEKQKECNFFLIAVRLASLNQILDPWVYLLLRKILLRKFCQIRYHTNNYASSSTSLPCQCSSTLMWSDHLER
The series is described as follows: Inhibition of EP3 receptor by FLIPR assay.

The target of the next series is Prostacyclin receptor (Homo sapiens, UniProt P43119). The series is described as follows: Inhibition of IP receptor.
Another series concerns the target T3, Thromboxane A2 receptor (Homo sapiens, UniProt P21731).
T3 sequence (P21731 whole entry): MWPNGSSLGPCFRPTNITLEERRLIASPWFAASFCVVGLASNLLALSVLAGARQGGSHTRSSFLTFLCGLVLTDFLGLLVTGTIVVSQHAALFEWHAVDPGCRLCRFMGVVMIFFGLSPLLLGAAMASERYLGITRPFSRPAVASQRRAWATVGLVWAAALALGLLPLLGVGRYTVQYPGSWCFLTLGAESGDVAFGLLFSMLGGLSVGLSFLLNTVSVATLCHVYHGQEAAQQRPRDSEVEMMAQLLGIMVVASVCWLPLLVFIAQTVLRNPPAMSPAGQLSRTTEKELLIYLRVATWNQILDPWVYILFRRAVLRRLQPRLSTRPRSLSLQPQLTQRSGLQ
Kind of series: Inhibition of TP receptor.

For series [8], the target named is Prostaglandin E2 receptor EP4 subtype (Homo sapiens, UniProt P35408). The series is described as follows: Inhibition of EP4 receptor.
The next series relates to Rattus norvegicus. The series is described as follows: Antianalgesic activity against complete Freund's adjuvant induced inflammatory pain in rat assessed as reversal of hypersensitivity dosed as po bid for 5 days measured after 1 hr on day 5. The series is classed as functional.
Series [9] can be described thus: Drug level in blood of complete Freund's adjuvant-induced rat inflammatory pain model at 10 mg/kg, po administered after 23 hrs of adjuvant challenge measured after 1 hr. The series is classed as ADME, organism-based. Also noted: dose 10 mg/kg, route oral. The settings on record: read-out: Drug uptake. In outline:
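CFA rat study: oral doses of 1, 3 or 10 mg/kg given 23 h after intraplantar adjuvant, samples 1 h post-dose. Blood values are the mean from seven animals. Brain values are the mean from three animals.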

Series [10] in a line: Drug level in mouse brain at 0.5 mg/kg/hr administered by infusion for 12 hrs. To be noted: intravenous, read-out: Drug uptake. The series is classed as ADME, organism-based. In outline: (§3)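 Steady-state 12 h infusion at 5 mL/kg/h to reach a target dose of 0.5 mg/kg/h; blood and brain concentrations measured. Data are the mean from three animals.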
Series [11] can be described thus: Ratio of drug level in brain to blood of mouse at 0.5 mg/kg/hr administered by infusion for 12 hrs. The settings on record: brain and blood, intravenous.
The nature of series [12]: Drug level in rat brain at 0.5 mg/kg/hr administered by infusion for 12 hrs. It counts as ADME, organism-based. The settings on record: intravenous, read-out: Drug uptake. In outline:
as §3

The nature of series [13]: Drug level in rat blood at 0.5 mg/kg/hr administered by infusion for 1 hrs. The settings on record: intravenous, read-out: Drug uptake. It counts as ADME, organism-based. In outline:
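Rat given a 1 h infusion; blood and brain concentrations measured.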

A short description of series [14]: Oral bioavailability in Beagle dog at 3 mg/kg. The series is classed as ADME, organism-based, Canis lupus familiaris. To be noted: in vivo. In outline:
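Single oral dose of 3 mg/kg in 1% (w/v) methylcellulose vehicle. Rats were male Sprague-Dawley; dogs were beagle. Bioavailability (Fpo) determined.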

Some results are limits rather than exact numbers.

Sequence of Prostacyclin receptor (P43119 whole entry): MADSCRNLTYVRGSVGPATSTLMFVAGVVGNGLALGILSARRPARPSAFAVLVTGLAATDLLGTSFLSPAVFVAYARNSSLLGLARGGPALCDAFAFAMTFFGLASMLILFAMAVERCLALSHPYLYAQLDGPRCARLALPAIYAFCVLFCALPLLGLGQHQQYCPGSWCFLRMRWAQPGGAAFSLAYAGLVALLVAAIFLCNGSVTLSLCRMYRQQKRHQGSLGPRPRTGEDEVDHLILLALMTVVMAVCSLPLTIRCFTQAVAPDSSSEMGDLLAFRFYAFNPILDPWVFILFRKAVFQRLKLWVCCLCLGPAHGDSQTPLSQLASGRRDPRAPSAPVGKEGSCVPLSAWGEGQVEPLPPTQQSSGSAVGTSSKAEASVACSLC
Sequence of Prostaglandin E2 receptor EP2 subtype (P43116 whole entry): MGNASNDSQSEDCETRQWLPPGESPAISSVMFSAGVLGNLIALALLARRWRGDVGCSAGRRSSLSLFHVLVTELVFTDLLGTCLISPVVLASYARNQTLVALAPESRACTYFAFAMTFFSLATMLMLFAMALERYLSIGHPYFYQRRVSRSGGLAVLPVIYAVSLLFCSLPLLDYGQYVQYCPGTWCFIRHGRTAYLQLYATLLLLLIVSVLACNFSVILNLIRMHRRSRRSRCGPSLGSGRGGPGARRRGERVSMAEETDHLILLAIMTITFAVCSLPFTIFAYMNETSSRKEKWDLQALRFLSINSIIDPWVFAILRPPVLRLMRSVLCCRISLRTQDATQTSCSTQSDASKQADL
Sequence of Cytochrome P450 2C9 (P11712 whole entry): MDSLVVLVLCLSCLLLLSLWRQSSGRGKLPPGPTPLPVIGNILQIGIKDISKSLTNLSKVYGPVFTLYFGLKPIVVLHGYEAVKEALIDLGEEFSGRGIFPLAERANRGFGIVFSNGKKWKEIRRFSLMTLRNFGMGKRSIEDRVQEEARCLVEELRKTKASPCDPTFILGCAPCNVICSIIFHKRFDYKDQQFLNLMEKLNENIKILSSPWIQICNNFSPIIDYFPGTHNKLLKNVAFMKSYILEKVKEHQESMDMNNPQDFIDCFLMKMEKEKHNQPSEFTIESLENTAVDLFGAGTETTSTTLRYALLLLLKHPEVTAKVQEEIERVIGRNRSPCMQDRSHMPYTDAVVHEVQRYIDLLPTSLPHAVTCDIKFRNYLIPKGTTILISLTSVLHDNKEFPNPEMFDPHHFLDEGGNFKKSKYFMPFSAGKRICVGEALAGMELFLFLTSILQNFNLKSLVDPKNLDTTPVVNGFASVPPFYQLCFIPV
Sequence of Prostaglandin E2 receptor EP4 subtype (P35408 whole entry): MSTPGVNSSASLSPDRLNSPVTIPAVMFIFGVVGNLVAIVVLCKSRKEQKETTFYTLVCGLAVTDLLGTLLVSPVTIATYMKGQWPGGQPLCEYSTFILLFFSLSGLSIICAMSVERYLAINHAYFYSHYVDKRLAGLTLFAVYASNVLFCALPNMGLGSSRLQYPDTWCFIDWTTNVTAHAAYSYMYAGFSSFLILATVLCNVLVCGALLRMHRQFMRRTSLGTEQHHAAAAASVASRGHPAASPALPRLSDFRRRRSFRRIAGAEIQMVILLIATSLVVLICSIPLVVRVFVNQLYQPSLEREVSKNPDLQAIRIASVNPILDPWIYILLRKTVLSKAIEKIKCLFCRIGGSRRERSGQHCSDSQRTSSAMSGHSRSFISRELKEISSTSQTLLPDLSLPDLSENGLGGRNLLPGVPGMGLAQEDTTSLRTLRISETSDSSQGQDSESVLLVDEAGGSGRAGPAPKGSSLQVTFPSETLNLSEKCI

In the case of `O=C([O-])c1cccc(Cc2cc(Cl)ccc2OCc2ccc(Cl)cc2F)n1.[Na+]`, in the series on MDR1, the efflux ratio at 1 h was 0.9. The IC50 was 20 µM against Cytochrome P450 1A2; 8 µM against Cytochrome P450 2C9; 1.58 µM in series [6]; above 1 µM on Prostacyclin receptor; above 10 µM in series [8]. The Kp at 1 h in series [1] came to 0.41. For the same compound, the results for the CL (in [2]; with Hepatocyte) were 4.8 mL/min/g and 0.7 mL/min/g, respectively. In [3], this compound returned a logD of 2.1. Also, the Papp A→B at 1 h in [4] came out at 70 ×10⁻⁶ cm/s. In [5], this compound came in with a solubility at 0.5 h of 890 µg/mL. The same compound returned a pKi in [7] of 5.9. This compound showed a Ki at Thromboxane A2 receptor of 0.01 µM. For the same compound, the ED50 with Rattus norvegicus was determined as 3 mg/kg. Besides, the concentration at 1 h in series [9] worked out at 1510 nM; in [13], 1800 nM. Moreover, the concentration at 12 h in series [10] amounted to 56 nM; in series [12], 225 nM. Further, the Kp at 12 h in series [11] came to 0.28. The compound further registered a bioavailability in [14] of 39%.
